# Compound activity from PubChem.
# Shown are actives, neighbours in structure and some others; about 1.6% of the full set was active somewhere.
# SKN-1 inh = C. elegans SKN-1 inhibition; AID 624304; C. elegans VP596 Pgst-4::GFP/RFP ratio, acrylamide-induced, 24 h; inhibition, % at 21.8 µM; actives 0.49% (n = 360,000);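 active = interference check ratio from 0.5 to 1.5 plus GFP to RFP signal ratio inhibition reaching or exceeding a fixed threshold, cut at about 30% in these data, passing the limit was not always enough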
# Rin1 Abl inh = human Rin1-Abl interaction inhibition; P00519+Q13671; TR-FRET Rin1/Abl binding, biochemical; inhibition, % at 7.35 µM; actives 0.4% (n = 360,000); in the data active = inhibition above about 5%, passing the limit was not always enough
# Target sequence (P00519 whole entry, looked up): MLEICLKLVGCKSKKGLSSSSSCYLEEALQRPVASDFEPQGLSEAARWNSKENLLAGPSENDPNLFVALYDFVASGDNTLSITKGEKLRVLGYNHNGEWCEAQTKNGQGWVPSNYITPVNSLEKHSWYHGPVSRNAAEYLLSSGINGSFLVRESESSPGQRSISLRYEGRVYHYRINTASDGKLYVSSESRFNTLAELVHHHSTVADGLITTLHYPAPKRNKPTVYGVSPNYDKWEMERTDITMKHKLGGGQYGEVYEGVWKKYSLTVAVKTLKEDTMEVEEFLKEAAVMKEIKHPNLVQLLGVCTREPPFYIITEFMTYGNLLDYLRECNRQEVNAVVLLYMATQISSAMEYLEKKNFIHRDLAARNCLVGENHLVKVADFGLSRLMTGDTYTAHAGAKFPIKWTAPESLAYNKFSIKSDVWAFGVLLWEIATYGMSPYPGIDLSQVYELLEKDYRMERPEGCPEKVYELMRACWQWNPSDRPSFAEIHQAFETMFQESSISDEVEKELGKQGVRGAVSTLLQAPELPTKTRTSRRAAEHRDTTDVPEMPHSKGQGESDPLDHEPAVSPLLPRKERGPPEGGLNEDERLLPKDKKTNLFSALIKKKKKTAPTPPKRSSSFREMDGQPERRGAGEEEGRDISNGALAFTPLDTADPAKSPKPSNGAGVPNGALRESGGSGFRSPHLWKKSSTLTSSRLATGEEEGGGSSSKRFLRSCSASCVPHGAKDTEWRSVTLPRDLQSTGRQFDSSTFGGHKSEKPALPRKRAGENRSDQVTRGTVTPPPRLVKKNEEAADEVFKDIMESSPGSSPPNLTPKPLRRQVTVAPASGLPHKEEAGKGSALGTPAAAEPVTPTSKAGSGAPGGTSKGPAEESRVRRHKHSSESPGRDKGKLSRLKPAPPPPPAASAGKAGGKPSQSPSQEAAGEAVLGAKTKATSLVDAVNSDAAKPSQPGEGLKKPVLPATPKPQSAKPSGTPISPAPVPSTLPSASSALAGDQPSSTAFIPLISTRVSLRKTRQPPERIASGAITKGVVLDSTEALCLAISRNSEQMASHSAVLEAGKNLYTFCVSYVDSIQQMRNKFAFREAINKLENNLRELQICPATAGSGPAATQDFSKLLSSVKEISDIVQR
# Target sequence (Q13671 whole entry, looked up): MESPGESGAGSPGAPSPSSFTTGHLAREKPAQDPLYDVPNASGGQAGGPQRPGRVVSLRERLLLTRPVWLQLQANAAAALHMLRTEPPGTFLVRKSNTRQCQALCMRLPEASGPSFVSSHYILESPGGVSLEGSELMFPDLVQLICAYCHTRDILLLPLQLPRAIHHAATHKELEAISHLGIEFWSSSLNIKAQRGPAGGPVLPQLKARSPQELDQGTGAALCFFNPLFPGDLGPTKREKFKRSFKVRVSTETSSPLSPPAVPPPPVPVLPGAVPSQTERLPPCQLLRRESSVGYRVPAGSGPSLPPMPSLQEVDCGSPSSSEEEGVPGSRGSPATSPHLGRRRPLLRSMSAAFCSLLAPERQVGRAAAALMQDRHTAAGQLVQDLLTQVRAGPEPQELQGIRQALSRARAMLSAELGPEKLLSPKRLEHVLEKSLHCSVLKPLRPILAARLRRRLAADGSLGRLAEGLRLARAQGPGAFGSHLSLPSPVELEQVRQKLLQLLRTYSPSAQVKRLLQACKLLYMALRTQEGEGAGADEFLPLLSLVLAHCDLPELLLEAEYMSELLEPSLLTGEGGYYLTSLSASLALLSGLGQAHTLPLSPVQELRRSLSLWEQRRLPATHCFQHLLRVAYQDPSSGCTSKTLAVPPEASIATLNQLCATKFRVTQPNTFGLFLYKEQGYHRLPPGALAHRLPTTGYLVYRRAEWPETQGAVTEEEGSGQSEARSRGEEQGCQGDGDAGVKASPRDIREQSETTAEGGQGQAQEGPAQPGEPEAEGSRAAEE
# Arr AP2 block = human beta-arrestin and AP2 interaction inhibition; FITC-arrestin peptide / GST-AP2 beads, flow cytometry; AP2 beta2 appendage carries R879A mutation; actives 0.31% (n = 340,000); inhibition, % at 10 µM;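 active = inhibition above a set limit, near 3 SD of compounds lacking own fluorescence, cut at about 54% in these data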;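 note: plate controls were DMSO wells for no effect and 5 µM unlabelled arrestin peptide for full effect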
#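 test system = AP2 appendage R879A on GSH beads | buffer or medium = PBS plus Tween 20 (0.05%) and BSA (0.1%) | incubation = 12 min plus 1 h, RT | detection = bead flow cytometry, FITC channel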
# MT1-MMP act inh = blocks activation of human MT1-MMP; actives 0.061% (n = 360,000); HT1080 RFP-PRO-GFP cells, GFP/RFP ratio fluorescence, overnight; percent of plate control window, DMSO zero; GFP/RFP ratio change, % at 20 µM;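 active = GFP/RFP ratio change of at least 30% with cell ATP level not reduced by more than half and red fluorescence within 50% of control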
#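 Material: RFP-PRO-GFP reporter HT1080 cells. Dosing: single-point 20 µM compound, 1% DMSO. Controls: DMSO and RFP-L50D-GFP cell wells. Timing: cells overnight before dosing, compound overnight, 37 °C, 5% CO2. Measure: GFP/RFP fluorescence ratio.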
# TbMetRS inhib = Trypanosoma brucei MetRS inhibition | purified T. brucei MetRS, ATP depletion, Kinase-Glo luminescence | AID 624268 | inhibition, % at 11.9 µM | actives 0.4% (n = 360,000);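 active = inhibition above a per-plate cutoff of the control wells' mean inhibition plus 3 SD, cut at about 5.5% in these data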;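 note: 0% = DMSO wells median and 100% = median of wells with control inhibitor compound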
#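 Test system: purified T. brucei MetRS enzyme. Also added: ATP, methionine and E. coli bulk tRNA substrates. Compound: 11.9 µM single point. Schedule: 15 min enzyme-compound preincubation, 2 h reaction, 10 min detection, 25 °C. Signal: luciferase luminescence of residual ATP, Kinase-Glo. Evaluation: percent inhibition versus plate control medians. Controls: DMSO wells, low control.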
# Rin1 Abl conf = confirmation of inhibitors of human Rin1-Abl interaction; TR-FRET Rin1-Abl binding, purified proteins; actives 49% (n = 1,300); inhibition, % at 7.35 µM; shares compounds with Rin1 Abl inh
# GFP quench-1 = counter-screen for Rin1-Abl inhibitors: GFP fluorescence quenchers; shares compounds with Rin1 Abl inh; inhibitors/quenchers counterscreen; inhibition, % at 6.75 µM; actives 8.5% (n = 1,300);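 note: ABL1-eGFP fusion protein alone without its partner RIN1-SBP; 0% = protein with vehicle and 100% = wells lacking protein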
# GFP quench DR = counter-screen for Rin1-Abl inhibitors: GFP quenchers, dose response; 230 tested, under 10 active; IC50, µM; GFP fluorescence interference/quenching counterscreen; shares compounds with Rin1 Abl inh; AID 602182; call rule not given here;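 note: ABL1-eGFP fusion protein alone without its RIN1 binding partner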
# GFP quench-2 = quenches GFP fluorescence in Rin1-Abl counterscreen | shares compounds with Rin1 Abl inh | 25 tested, under 10 active | GFP fluorescence quenching counterscreen, biochemical | IC50, µM; call rule not given here
# The depositor's hits bear a star; nt = no result given. Cut-off read from the data, not from the text of the source, unless noted: active = inhibition above about 6.5%; inactive = the rest.
SMILES,SKN-1 inh,Rin1 Abl inh,Arr AP2 block,MT1-MMP act inh,TbMetRS inhib,Rin1 Abl conf,GFP quench-1,others
CC1(C(=O)NCc2ccccc2)CSCC(=O)N1Cc1ccco1 (stereo not given),-1,nt,nt,2,0,nt,nt,
COC(=O)Nc1csc2c1NC(=O)CCCC2,2,43*,33,6,-1,44*,-1,GFP quench DR=>68
CC1(C)Cc2nc3nc(SCC(=O)NCCc4ccccc4)n(-c4ccccc4)c(=O)c3cc2CO1,0,8.2*,36,-1,-1,6,2,
Cc1ccc(C(=O)C2CCN(C(=O)c3ccc(C)cc3)CC2)cc1,15,1,11,6,-2,nt,nt,
COC(=O)c1cc(O)cc(OC)c1Oc1cc(C)cc(O)c1C(=O)O,23,20*,29,-2,-2,21*,4,GFP quench DR=>68
CN(C)c1cccc(CNC(=O)c2ccc3nc([C@@H]4O[C@H](CO)[C@H](O)[C@H](O)[C@H]4O)[nH]c3c2)c1,-2,14*,nt,0,0,-1,-1,
CN(C(=O)c1ccc(NC(=O)Cc2ccc(NC(=O)C3CCN(C(=O)c4ccccc4)CC3)cc2)cc1)C1CC1,0,77*,40,3,0,79*,-1,GFP quench DR=>67;GFP quench-2=>68
CCCCC(=O)Nc1ccc(C)c(S(=O)(=O)N2CCCCCC2)c1,-1,1,8,7,0,nt,nt,
COc1ccc(Cl)cc1NC(=O)/C=C\C(=O)O,6,5.4*,-4,1,0,-4,0,
Cc1c(F)cccc1NC(=O)CCCCCC1NC(=O)NC1C (stereo not given),-6,86*,-2,4,0,98*,-1,GFP quench DR=>68
CCCCn1nnnc1C1(C)CCC(=O)N1CCc1ccc(OC)c(OC)c1 (stereo not given),1,nt,nt,4,0,nt,nt,
CCOC(=O)CCCCCC(=O)Nc1ccc2c(c1)C(=O)N([C@H](C)CO)C[C@H](C)[C@@H](CN(C)S(C)(=O)=O)OCCCC[C@@H](C)O2,1,10*,nt,3,-1,14*,-1,
CCCCNC(=O)C1(C)CCN1C(=O)c1ccc2sccc2c1 (stereo not given),19,-2,nt,2,0,nt,nt,
COc1cc(/C=C2\SC(=O)N(CC(=O)Nc3cccc(C)c3)C2=O)cc([N+](=O)[O-])c1O,11,-1,16,21,0,nt,nt,
COCCCN1C(=O)C(CC(=O)NCc2cccs2)CC(C(=O)N2CCCCCC2)=C1C (stereo not given),3,nt,nt,3,0,nt,nt,
CCOc1ccc(NC(=O)Nc2ccc3c(c2)nc(C)n3C)cc1,-19,5.7*,14,8,-1,11*,2,
Cc1ccc(S(=O)(=O)C2(C(=O)NC3CCCCC3)CC2)cc1,6,16*,17,4,0,0,1,
CCOC(=O)CCCCCC(=O)Nc1ccc2c(c1)C(=O)N([C@@H](C)CO)C[C@@H](C)[C@H](CN(C)C(=O)Nc1ccccc1)OCCCC[C@H](C)O2,11,16*,nt,0,0,18*,1,GFP quench DR=>68
O=C(CNC(=O)C1COc2ccccc2O1)N/N=C\c1cccc(O)c1 (stereo not given),-6,1,23,1,4,nt,nt,
Cc1cccc(S(=O)(=O)Nc2nc3ccccc3nc2OC(C)C)c1,27,5,-13,-1,0,nt,nt,
O=c1[nH]c(CSc2nnnn2-c2ccccc2)nc2ccccc12,7,9.8*,-3,7,0,1,1,
Cc1[nH][nH]c(=O)c1C(c1ccc(-c2ccc(Cl)c(Cl)c2)o1)c1c(C)[nH][nH]c1=O,-8,13*,19,-3,0,4,6,
O=C(NCCO)c1ccc(-c2ccc3nncn3c2)cc1,-4,-3,nt,5,0,nt,nt,
CCCc1nc2sc3c(c2c(=O)n1N)CCC3,15,-2,5,5,1,nt,nt,
CCC(=O)CN(Cc1cc(OC)ccc1OC)S(=O)(=O)c1ccccc1Br,-1,-2,-16,0,-1,nt,nt,
SMILES,SKN-1 inh,Rin1 Abl inh,Arr AP2 block,MT1-MMP act inh,TbMetRS inhib,Rin1 Abl conf,GFP quench-1,others
C[C@H](CO)N1C[C@H](C)[C@@H](CN(C)Cc2ccc(-c3ccccc3)cc2)Oc2c(NS(=O)(=O)c3ccccc3)cccc2C1=O,3,14*,13,5,-1,9.6*,0,
O=C(O)c1cc(N2N=C(C(F)(F)F)/C(=C/C=C/c3ccco3)C2=O)ccc1Cl,5,12*,-12,-4,1,4,26*,
CC(/C=N/n1c(-c2ccco2)n[nH]c1=S)=C\c1ccccc1,-2,7.4*,22,-2,0,-1,0,
Cc1cccc(CN2CCN(C3CN(Cc4cn(Cc5ccccc5C(F)(F)F)nn4)S(=O)(=O)C3)CC2)c1 (stereo not given),10,2,nt,4,0,nt,nt,
CCCCNC(=O)c1nc(C2CCN(S(=O)(=O)c3ccc(OC(F)(F)F)cc3)CC2)oc1-c1ccccc1,7,nt,nt,-1,0,nt,nt,
COC(=O)[C@@]12C[C@@H](CC(=O)NCCC(C)C)C(=O)N(Cc3ccccc3)C1=CCC(C)(C)C2,12,nt,nt,-8,1,nt,nt,
CCC1=C(NCc2ccccc2)COC1=O,-9,0,nt,3,0,nt,nt,
O=C(CC1C(=O)NCCN1Cc1c(F)cccc1Cl)NCCCOc1cccnc1 (stereo not given),6,14*,3,0,-1,12*,-1,
O=C(COc1ncnc2c1cnn2-c1ccccc1)Nc1ccc(S(=O)(=O)N2CCCCC2)cc1,18,8.8*,9,-2,0,6,0,
O=C(COc1ccccc1)NNc1c2ccccc2nc2ccccc12,5,-7,-15,19,-1,nt,nt,
O=C(NCc1cccnc1)c1csc([C@H]2C[C@H](O)[C@@H](CO)O2)n1,14,-6,nt,0,0,nt,nt,
